Measured values: ChEMBL document CHEMBL1764962, “Selective biocatalytic aminolysis of (±)-epichlorohydrin: synthesis and ICAM-1 inhibitory activity of (S)-(+)-3-arylamino-1-chloropropan-2-ols” (Bioorg Med Chem, 2011)
≈ marks a conversion by molar mass, not a printed value.

Tests used:
[1] = Toxicity in human HUVEC assessed as maximum tolerable dose by trypan blue exclusion assay; type: cell-based; conditions: HUVEC cells, read-out: MTD
Procedure, shortened: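 Primary human umbilical vein endothelial cells were isolated by mild trypsinization. They were grown in M199 with 15% heat-inactivated FCS, 2 mM L-glutamine, penicillin/streptomycin, amphotericin B, endothelial cell growth factor and heparin. Cells were subcultured at confluence with trypsin–EDTA and used at passages three to four. Viability was scored by trypan blue exclusion.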

HUVEC [2] = assay: Antiinflammatory activity in human HUVEC assessed as inhibition of TNF-alpha-induced ICAM-1 expression by modified ELISA; type: functional, cell-based
Procedure, shortened: (§1)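 Primary human umbilical cord endothelial cells were isolated by mild trypsinization and grown in M199 with 15% heat-inactivated FCS, L-glutamine, antibiotics, endothelial cell growth factor and heparin, then used at passages 3–4. Cells were preincubated with compound, then given TNF-α (10 ng/ml) for 16 h and fixed with glutaraldehyde. Surface ICAM-1 was measured by cell-ELISA using anti-ICAM-1 mAb overnight at 4 °C, HRP anti-mouse secondary and OPD substrate (pH 4.5), reading A490.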

HUVEC [3] = assay: Antiinflammatory activity in human HUVEC assessed as inhibition of TNF-alpha-induced ICAM-1 expression at maximum tolerable dose of 30 ug/ml by modified ELISA; type: functional; procedure, shortened: as §1
HUVEC [4] = assay: Antiinflammatory activity in human HUVEC assessed as inhibition of TNF-alpha-induced ICAM-1 expression at maximum tolerable dose of 40 ug/ml by modified ELISA; type: functional; procedure, shortened: as §1
[5] = Homo sapiens, HUVEC, read-out: IC50

O[C@H](CCl)CNc1ccccc1
MNTC [1]: 30 µg/mL | IC50 (HUVEC [2]; [5]): 39.8 µg/mL (≈ 214 µM) | inhibition at 30 µg/mL (HUVEC [3]): 38%

Cc1ccc(NC[C@H](O)CCl)cc1
MNTC [1]: 40 µg/mL | IC50 (HUVEC [2]; [5]): 28.8 µg/mL (≈ 144 µM) | inhibition at 40 µg/mL (HUVEC [4]): 81%

COc1ccc(OC)c(NC[C@H](O)CCl)c1
MNTC [1]: 30 µg/mL | IC50 (HUVEC [2]; huvec): Not Active | inhibition at 30 µg/mL (HUVEC [3]): 40%

O[C@H](CCl)CNc1ccc(Br)cc1
MNTC [1]: 40 µg/mL | IC50 (HUVEC [2]; [5]): 31.6 µg/mL (≈ 119 µM) | inhibition at 40 µg/mL (HUVEC [4]): 76%

O[C@H](CCl)CNc1ccccc1Cl
MNTC [1]: 40 µg/mL | IC50 (HUVEC [2]; [5]): 33.1 µg/mL (≈ 150 µM) | inhibition at 40 µg/mL (HUVEC [4]): 86%

O[C@H](CCl)CNc1cccc(Cl)c1
MNTC [1]: 30 µg/mL | IC50 (HUVEC [2]; huvec): Not Active | inhibition at 30 µg/mL (HUVEC [3]): 24%

O[C@H](CCl)CNc1ccc(Cl)cc1
MNTC [1]: 30 µg/mL | IC50 (HUVEC [2]; [5]): 28.8 µg/mL (≈ 131 µM) | inhibition at 30 µg/mL (HUVEC [3]): 60%
